Source: PubChem BioAssay
Shown are actives, neighbours in structure and some others; about 1.4% of the full set was active somewhere.
Calpain2 inh – blocks pig calpain II enzyme activity; purified calpain II, fluorogenic peptide substrate, 30 min; inhibition, % at 16 µM; actives 0.37% (n = 220,000); AID 1236;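 active = inhibition above about 50%, limit read from the data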
Thrombin inh – inhibitors of human thrombin; P00734; alpha-thrombin, Boc-VPR-AMC fluorogenic substrate cleavage; inhibition, % at 5 µM; actives 0.26% (n = 220,000); AID 1046;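 active = inhibition at or above 40%; inactive = inhibition below 40%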;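 also: 0% = enzyme with no compound and 100% = wells without enzyme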
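System – human alpha-thrombin protein · Reagent – Boc-VPR-AMC substrate, 15 µM final · Compound – 5 µM single dose in 0.2% DMSO · Schedule – reaction at room temperature · Technique – AMC fluorescence at 355 nm excitation and 460 nm emission · Read-out basis – % inhibition relative to enzyme controls and enzyme-free blanks · Control set – no-compound enzyme wells and no-enzyme blanks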
FXIa inh 1536 – blocks human coagulation factor XIa protease activity | P03951 | purified FXIa, Boc-Glu-Ala-Arg-AMC fluorogenic substrate | inhibition, % at 5 µM | actives 0.14% (n = 220,000) | AID 798;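 active = inhibition of at least 40%; inactive = inhibition below 40%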;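 also: fluorescence of freed AMC excited at 355 nm; 0% = enzyme without compound and 100% = no enzyme blank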
KLK5 inh – blocks human kallikrein 5 protease activity. Q9Y337. recombinant hK5, fluorogenic AMC substrate cleavage. inhibition, % at 5 µM. actives 0.59% (n = 210,000). AID 873;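 active = inhibition of 40% or more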;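 also: 0% = enzyme controls without compound and 100% = no-enzyme blanks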
Target sequence (Q9Y337 67-293 limits assumed): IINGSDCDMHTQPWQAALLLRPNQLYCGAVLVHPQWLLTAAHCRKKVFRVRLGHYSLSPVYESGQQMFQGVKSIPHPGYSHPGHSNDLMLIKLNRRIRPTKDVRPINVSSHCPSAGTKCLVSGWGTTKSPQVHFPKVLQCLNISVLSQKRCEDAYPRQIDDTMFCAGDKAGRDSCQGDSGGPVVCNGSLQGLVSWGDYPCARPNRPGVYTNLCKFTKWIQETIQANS
FXIIa inh – inhibitors of human coagulation factor XIIa; inhibition, % at 5 µM; AID 800; actives 0.3% (n = 220,000); purified FXIIa, Boc-QGR-AMC fluorogenic substrate, 2 h; in the data active = inhibition above about 40%;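 also: 0% = enzyme with no compound and 100% = blank without enzyme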
Active calls of the source: *.

What do the screens show for `O=C(COC(=O)CCc1nc2ccccc2c(=O)[nH]1)Nc1ccc(Cl)cn1`?
Calpain2 inh: 16; Thrombin inh: 16; FXIa inh 1536: 105*; KLK5 inh: 43*; FXIIa inh: 40

How did O=C(O)c1ccc(NC2=C(Cl)C(=O)c3ccccc3C2=O)cc1 do in these assays?
Calpain2 inh: 58*; Thrombin inh: 23; FXIa inh 1536: 14; KLK5 inh: 81*; FXIIa inh: 43*

How did CCCn1cnc2cc(NCc3cccc(OC)c3O)ccc21 do in these assays?
Calpain2 inh: -61; Thrombin inh: -2; FXIa inh 1536: 5; KLK5 inh: -5; FXIIa inh: 19

Results for CCN(C(=O)CSc1nc2cc(Cl)ccc2c(=O)n1Cc1ccco1)C1CCS(=O)(=O)C1 (configuration not stated) ?
Calpain2 inh: -6; Thrombin inh: -9; FXIa inh 1536: 11; KLK5 inh: 2; FXIIa inh: 9

Results for C=C(C)COc1ccc(-c2[nH]ncc2Oc2ccccc2OCC)c(O)c1 ?
Calpain2 inh: 45; Thrombin inh: -1; FXIa inh 1536: 3; KLK5 inh: 13; FXIIa inh: 16

What do the screens show for `COc1ccc(C2=CC(=O)CC(c3ccc(OC)cc3)C2)cc1` (configuration not stated)?
Calpain2 inh: 16; Thrombin inh: 7; FXIa inh 1536: 3; KLK5 inh: -1; FXIIa inh: 8

Results for CCc1nc2ccccc2n1CCC(C)C ?
Calpain2 inh: -37; Thrombin inh: -6; FXIa inh 1536: -5; KLK5 inh: -1; FXIIa inh: 5

How did O=C(O)CCCC(=O)N1N=C(c2ccccc2)CC1c1cccs1 (configuration not stated) do in these assays?
Calpain2 inh: 11; Thrombin inh: 7; FXIa inh 1536: 49*; KLK5 inh: 24; FXIIa inh: 25

Results for Cc1ccc(N/N=C(\C#N)C(=N)N2CCCCCC2)cc1 ?
Calpain2 inh: 43; Thrombin inh: 3; FXIa inh 1536: -1; KLK5 inh: -12; FXIIa inh: 4

Results for C(=C\c1ccccc1)/C=N/N1CCN(Cc2ccccc2)CC1 ?
Calpain2 inh: 50*; FXIa inh 1536: 7; KLK5 inh: 2; FXIIa inh: 12

What do the screens show for `Cn1c(=O)c2c(nc(SCCCC#N)n2Cc2c(F)cccc2Cl)n(C)c1=O`?
Calpain2 inh: 2; Thrombin inh: -3; FXIa inh 1536: 2; KLK5 inh: -6; FXIIa inh: 13

What do the screens show for `Cn1c(SCC(=O)N2CCc3ccccc3C2)nnc1-c1cccs1`?
Calpain2 inh: 20; Thrombin inh: 18; FXIa inh 1536: 19; KLK5 inh: 43*; FXIIa inh: 22

How did Clc1ccccc1OCc1nc(-c2ccccn2)no1 do in these assays?
Calpain2 inh: -25; Thrombin inh: 2; FXIa inh 1536: 3; KLK5 inh: 48*; FXIIa inh: 1

Results for COc1ccc(S(=O)(=O)NCCC(C)C)cc1OC ?
Calpain2 inh: 22; Thrombin inh: 10; FXIa inh 1536: 4; KLK5 inh: 121*; FXIIa inh: 18

How did Cc1ccccc1N1C(=O)CC(Nc2ccc3c(c2)OCO3)C1=O (configuration not stated) do in these assays?
Calpain2 inh: -19; Thrombin inh: -3; FXIa inh 1536: -3; KLK5 inh: 1

Results for Cc1cc(-n2ccnc2)n2c(nc3ccccc32)c1C#N ?
Calpain2 inh: -132; Thrombin inh: 16; FXIa inh 1536: 14; KLK5 inh: 24; FXIIa inh: 106*

Results for Cc1ccc(-c2cc(C(F)F)n3ncc(C(=O)Nc4ccc(S(=O)(=O)Nc5ccccc5C)cc4)c3n2)cc1 ?
Calpain2 inh: -74; Thrombin inh: 1; FXIa inh 1536: 17; KLK5 inh: -24; FXIIa inh: 21

How did COc1cc(NC(=O)COc2ccc(Br)cc2)ccc1NC(=O)C(C)C do in these assays?
Calpain2 inh: -24; Thrombin inh: -3; FXIa inh 1536: -2; KLK5 inh: 2; FXIIa inh: 4

Results for Cc1nc(SCC(=O)NC2CCCCC2)[nH]c(=O)c1C ?
Calpain2 inh: 18; Thrombin inh: -1; FXIa inh 1536: -1; KLK5 inh: 0; FXIIa inh: 7

Results for O=C(CSc1nc2ccccc2c(=O)n1-c1ccccc1)N1CCCc2ccccc21 ?
Calpain2 inh: -7; Thrombin inh: -5; FXIa inh 1536: 3; KLK5 inh: -3; FXIIa inh: 9

How did Cc1cccc(CSC2=NCCN2C(=O)c2ccco2)c1 do in these assays?
Calpain2 inh: 14; Thrombin inh: -8; FXIa inh 1536: 6; KLK5 inh: -21; FXIIa inh: 19

Results for Cc1ccc(N=c2c([N+](=O)[O-])nn(-c3ccc4c(c3)OCCO4)n2O)c(Cl)c1 ?
Calpain2 inh: 53*; Thrombin inh: -7; FXIa inh 1536: 0; KLK5 inh: 2; FXIIa inh: 8

What do the screens show for `N#Cc1c(-c2ccc(Cl)cc2)ccn2nc(C3CCCCC3)nc12`?
Calpain2 inh: -46; Thrombin inh: -4; FXIa inh 1536: -11; KLK5 inh: -3; FXIIa inh: 2

What do the screens show for `Cc1cc(C)n(C(=O)CNc2cccc(Cl)c2C)n1`?
Calpain2 inh: 13; Thrombin inh: 5; FXIa inh 1536: 5; KLK5 inh: 46*; FXIIa inh: 44*

How did CC1CCC(NC(=O)C2c3ccccc3C(=O)N2Cc2cccs2)CC1 (configuration not stated) do in these assays?
Calpain2 inh: 32; Thrombin inh: 17; FXIa inh 1536: 4; KLK5 inh: 44*; FXIIa inh: 18

What do the screens show for `O=C(CN1C(=O)/C(=C/c2cccc(Br)c2)SC1=S)NC1=NCCS1`?
Calpain2 inh: 84*; Thrombin inh: 0; FXIa inh 1536: 2; FXIIa inh: 13

How did CS(=O)(=O)N(Cc1ccccc1)c1ccc(C(=O)NC2CCCCC2O)cc1 (configuration not stated) do in these assays?
Calpain2 inh: 18; Thrombin inh: 18; FXIa inh 1536: -5; KLK5 inh: 14; FXIIa inh: 106*

How did CC(=O)Nc1cccc(C(=O)N/N=C/c2ccc(C)o2)c1 do in these assays?
Calpain2 inh: 17; Thrombin inh: -7; FXIa inh 1536: -3; KLK5 inh: 2; FXIIa inh: 1

What do the screens show for `Cc1ccc(S(=O)(=O)NCC(=O)NCC(=O)OCC(=O)NC(=O)NC(C)(C)C)cc1C`?
Calpain2 inh: -11; Thrombin inh: 1; FXIa inh 1536: -5; KLK5 inh: -9; FXIIa inh: 7

How did CC(=O)NNC(=S)NC(=O)c1ccccc1 do in these assays?
Calpain2 inh: 31; Thrombin inh: 43*; FXIa inh 1536: 21; KLK5 inh: 8; FXIIa inh: 42*

How did O=C(Nc1ccc(F)cc1)C(c1ccccc1)N1CCN(S(=O)(=O)c2ccccc2)CC1 (configuration not stated) do in these assays?
Calpain2 inh: -15; Thrombin inh: -2; FXIa inh 1536: 7; KLK5 inh: -4; FXIIa inh: 6
